Laboratory results: ChEMBL document CHEMBL1129958, “Synthesis and antiviral activity of certain 5'-modified analogs of 2,5,6-trichloro-1-(beta-D-ribofuranosyl)benzimidazole” (J Med Chem, 1997)

Legend:
Human betaherpesvirus 5 [1] = assay: In vitro antiviral activity against HCMV (Towne strain) in HFF (human fibroblast) cells.; type: functional, organism-based; conditions: Human betaherpesvirus 5, HFF
Summary of the method: (§1)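 HFF monolayers in 24-well dishes infected with about 100 PFU HCMV/cm2 of cell sheet. After adsorption, compound in growth medium added to duplicate wells at four to eight concentrations. Incubated 7 days at 37 °C, fixed and stained with crystal violet, microscopic plaques counted. Percent plaque reduction against no-drug wells regressed on log concentration to give IC50.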

HFF = assay: Visual cytotoxicity was scored on Human foreskin fibroblasts (HFF cells) at the time of plaque enumeration.; type: functional, cell-based
Summary of the method: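 Stationary HFF cells from the plaque assays, not affected by virus, inspected microscopically for cytotoxicity at the time of plaque counting.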

Human alphaherpesvirus 1 [2] = assay: In vitro antiviral activity against HSV-1 virus in BSC-1 (monkey kidney) cells.; type: functional, organism-based; conditions: Human alphaherpesvirus 1, BSC-1
Summary of the method: (§2)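 BSC-1 cells, 10 000/well in MEM(E) with 10% calf serum, incubated overnight at 37 °C. Drug added in quadruplicate together with HSV-1 KOS at 100 PFU/well and incubated 3 days. Read-out by ELISA with HRP-conjugated rabbit anti-HSV-1 and TMB substrate, absorbance at 450 and 570 nm. Percent absorbance reduction against virus-only wells regressed on log concentration for IC50.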

KB = assay: In vitro inhibition of KB (human carcinoma) cell growth.; type: functional, cell-based
Summary of the method: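 KB cells, 3000–5000/well, incubated overnight at 37 °C. Compound added in quadruplicate at six to eight concentrations for 48 h (about two population doublings). Cells fixed in 95% ethanol, stained with 0.1% crystal violet, dye eluted with acidified ethanol and read at 570 nm. IC50 from regression against log concentration.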

L1210 [3] = assay: concentration required to decrease the cell density in the treated cultures to one-half of the control was measured on L1210 murine Leukemia cells (in vitro); c=No significant growth inhibition observed atthe initial screen concentration; type: functional, cell-based, Mus musculus
L1210 [4] = assay: Effect of initial screen concentration of 10 uM on the growth of L1210 Murine Leukemia cells
L1210 [5] = assay: Effect of initial screen concentration of 100 uM on the growth of L1210 Murine Leukemia cells; type: functional, Mus musculus
Summary of the method: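 L1210 mouse leukemia cells in RPMI 1640 with 10% heat-inactivated horse serum, 2000 cells/well. Compound added the next day and incubated 3 days. Growth read by MTS tetrazolium reduction optical density as percent of control. Screen at 100 µM, or the solubility limit; value is the mean of two or three experiments.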

L1210 [6] = assay: concentration required to decrease the cell density in the treated cultures to one-half of the control was measured on L1210 murine Leukemia cells (in vitro); type: functional, cell-based; conditions: Mus musculus
Summary of the method: (§3)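 L1210 cells, 2000/well, given compound the day after plating and incubated 3 days; cell density read by MTS reduction. Concentration–response in two independent experiments. IC50 is the concentration that halves cell density relative to control, averaged over the two experiments.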

Human betaherpesvirus 5 [7] = assay: In vitro reduction in yield of Towne strain of HCMV in HFF (human fibroblast) cells.; type: functional; conditions: Human betaherpesvirus 5, HFF
Summary of the method: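 HFF in 96-well plates infected with HCMV Towne at MOI 0.5-1 PFU/cell. After adsorption, compound given in duplicate, serially diluted 1:3 from 100 to 0.14 µM. After 7 days at 37 °C, one freeze-thaw cycle, then progeny titred by 1:3 serial dilution on fresh HFF monolayers with plaque counts. IC90 taken from regression of percent inhibition against log concentration.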

L1210 [8] = assay: concentration required to decrease the cell density in the treated cultures to one-half of the control was measured on L1210 murine Leukemia cells (in vitro) (The highest concentration tested); type: functional, cell-based; conditions: Mus musculus; summary of the method: as §3
Human betaherpesvirus 5 [9] = assay: Antiviral activity was determined against Towne strain of HCMV by Plaque and yield reduction test; type: functional
Human betaherpesvirus 5 [10] = assay: Antiviral activity was determined against Towne strain of HCMV by Plaque and yield reduction test (Averaged results from duplicate or triplicate experiments); type: functional
Human betaherpesvirus 5 [11] = assay: Antiviral activity was determined against AD169 strain of HCMV by Plaque and yield reduction test; type: functional, organism-based; summary of the method: as §1
Human alphaherpesvirus 1 [12] = assay: Antiviral activity was determined against Herpes simplex virus-1 by ELISA test (IC50 not reached at the noted concentration tested); type: functional, organism-based; summary of the method: as §2
L1210 [13] = assay: Effect of initial screen concentration of 1 uM on the growth of L1210 Murine Leukemia cells

Row | SMILES | IC50 (Human betaherpesvirus 5 [1]) [µM] | IC50 (HFF) [µM] | IC50 (Human alphaherpesvirus 1 [2]) [µM] | IC50 (KB) [µM] | IC50 (L1210 [3]) | Control (L1210 [4]) [%] | Control (L1210 [5]) [%] | IC50 (L1210 [6]) [µM] | IC90 (Human betaherpesvirus 5 [7]) [µM] | IC50 (L1210 [8]) [µM] | IC90 (Human betaherpesvirus 5 [9]) [µM] | IC90 (Human betaherpesvirus 5 [10]) [µM] | IC50 (Human betaherpesvirus 5 [11]) [µM] | IC50 (Human alphaherpesvirus 1 [12]) [µM] | Control (L1210 [13]) [%]
1 | CC(=O)OC1C(CN=[N+]=[N-])OC(n2c(Cl)nc3cc(Cl)c(Cl)cc32)C1OC(C)=O (centres undefined) | 1.5 | 32 | > 100 | 70 | No significant growth | 110 | – | – | – | – | – | – | – | – | –
2 | CSC[C@H]1OC(n2c(Cl)nc3cc(Cl)c(Cl)cc32)[C@H](O)[C@@H]1O (some centres undefined) | 4.5 | 32 | > 100 | > 100 | – | – | 73 | > 100 | – | – | – | – | – | – | –
3 | CC(=O)OC1C(CBr)OC(n2c(Cl)nc3cc(Cl)c(Cl)cc32)C1OC(C)=O (centres undefined) | 2.7 | 32 | > 100 | 60 | No significant growth | – | 94 | – | – | – | – | – | – | – | –
4 | CCCCOC[C@H]1O[C@@H](n2c(Cl)nc3cc(Cl)c(Cl)cc32)[C@H](OC(C)=O)[C@@H]1OC(C)=O | 21 | 66 | > 100 | > 100 | No significant growth | 92 | – | – | – | – | – | – | – | – | –
5 | OC[C@H]1O[C@@H](n2c(Cl)nc3cc(Cl)c(Cl)cc32)[C@H](O)[C@@H]1O | 2.8 | – | 102 | – | – | – | 76 | > 100 | 1.3 | – | – | – | – | – | –
6 | CC1(C)OC2C(CCl)OC(n3c(Cl)nc4cc(Cl)c(Cl)cc43)C2O1 (centres undefined) | 14 | 32 | > 100 | 100 | – | – | – | – | – | – | – | – | – | – | –
7 | CCOC[C@H]1O[C@@H](n2c(Cl)nc3cc(Cl)c(Cl)cc32)[C@H](OC(C)=O)[C@@H]1OC(C)=O | 4.3 | 33 | > 100 | 60 | – | 83 | – | – | – | > 10 | – | – | – | – | –
8 | CC(=O)OC1C(CCl)OC(n2c(Cl)nc3cc(Cl)c(Cl)cc32)C1OC(C)=O (centres undefined) | 1.4 | 32 | > 100 | 90 | No significant growth | 96 | – | – | 0.31 | – | – | – | – | – | –
9 | [N-]=[N+]=NC[C@H]1OC(n2c(Cl)nc3cc(Cl)c(Cl)cc32)[C@H](O)[C@@H]1O (some centres undefined) | 1.5 | 32 | > 100 | 70 | – | – | 29 | 80 | – | – | 0.6 | – | – | – | –
10 | O[C@@H]1[C@@H](CCl)OC(n2c(Cl)nc3cc(Cl)c(Cl)cc32)[C@@H]1O (some centres undefined) | 1 | 32 | > 100 | 90 | – | – | 73 | > 100 | – | – | – | 0.52 | – | – | –
11 | CCCCOC[C@H]1OC(n2c(Cl)nc3cc(Cl)c(Cl)cc32)[C@H](O)[C@@H]1O (some centres undefined) | 14.2 | 32 | > 100 | 60 | – | – | 64 | > 100 | – | – | – | – | – | – | –
12 | O[C@@H]1[C@@H](CI)OC(n2c(Cl)nc3cc(Cl)c(Cl)cc32)[C@@H]1O (some centres undefined) | 3.2 | 32 | > 100 | – | – | – | – | – | – | – | – | – | 2.9 | – | –
13 | CC(=O)OC1C(CF)OC(n2c(Cl)nc3cc(Cl)c(Cl)cc32)C1OC(C)=O (centres undefined) | 0.6 | 32 | > 100 | 100 | No significant growth | 122 | – | – | 0.19 | – | – | – | – | – | –
14 | CCOC[C@H]1OC(n2c(Cl)nc3cc(Cl)c(Cl)cc32)[C@H](O)[C@@H]1O (some centres undefined) | 4.6 | 26 | > 100 | 80 | – | – | 9 | 59 | – | – | – | – | – | – | –
15 | COC[C@H]1OC(n2c(Cl)nc3cc(Cl)c(Cl)cc32)[C@H](O)[C@@H]1O (some centres undefined) | 3 | 32 | > 100 | 90 | – | – | 4 | 60 | 2 | – | – | – | – | – | –
16 | CSCC1OC(n2c(Cl)nc3cc(Cl)c(Cl)cc32)C(OC(C)=O)C1OC(C)=O (centres undefined) | 4.8 | 32 | > 100 | – | – | – | – | – | – | – | – | – | – | – | –
17 | Nc1nc2c(ncn2COC(CO)CO)c(=O)[nH]1 [GANCICLOVIR] | 7.4 | > 100 | 3.5 | > 100 | – | – | – | – | 1.6 | – | – | – | – | – | –
18 | O[C@@H]1[C@@H](CBr)OC(n2c(Cl)nc3cc(Cl)c(Cl)cc32)[C@@H]1O (some centres undefined) | 1.5 | 32 | > 100 | 90 | – | – | 54 | 100 | 0.5 | – | – | – | – | – | –
19 | O[C@@H]1[C@@H](CF)OC(n2c(Cl)nc3cc(Cl)c(Cl)cc32)[C@@H]1O (some centres undefined) | 0.5 | 32 | > 100 | > 100 | – | – | 81 | > 100 | 0.22 | – | – | – | – | – | –
20 | CC1(C)OC2C(CN=[N+]=[N-])OC(n3c(Cl)nc4cc(Cl)c(Cl)cc43)C2O1 (centres undefined) | 11 | 32 | – | – | – | – | – | – | – | – | – | – | – | – | –
21 | COC[C@H]1O[C@@H](n2c(Cl)nc3cc(Cl)c(Cl)cc32)[C@H](OC(C)=O)[C@@H]1OC(C)=O | 2.8 | 26 | – | 80 | No significant growth | – | – | – | – | – | – | – | – | > 100 | 95
22 | CC(=O)OC1C(CI)OC(n2c(Cl)nc3cc(Cl)c(Cl)cc32)C1OC(C)=O (centres undefined) | 2.7 | 32 | > 100 | 60 | – | – | – | – | – | – | – | – | – | – | –
